# Experimental data from ChEMBL document CHEMBL1136049, “Synthesis of syn- and anti-1-amino-3-[18F]fluoromethyl-cyclobutane-1-carboxylic acid (FMACBC), potential PET ligands for tumor detection” (J Med Chem, 2002).
# Legend:
# Rattus norvegicus [1] = species: Rattus norvegicus; assay: Radioactivity distribution in heart of tumor-bearing fischer rat after injection of anti-[18F]FMACBC after 60 min; type: ADME, organism-based; conditions: in vivo, 1 h
# In short: (§1)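 Male Fischer 344 rats carrying intracranial rat 9L gliosarcoma, made by stereotaxic injection of 4 × 10^4 cells 17–19 days before. Awake restrained rats received ~35 μCi of 18F tracer in 0.3 mL sterile water IV by tail vein and were killed at 5, 60 or 120 min, n = 3–5. Tissues were weighed, gamma-counted, decay-corrected and expressed as % injected dose per gram.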
# Rattus norvegicus [2] = species: Rattus norvegicus; assay: Radioactivity distribution in liver of tumor-bearing fischer rat after injection of syn-[18F]-FMACBC after 60 min; type: ADME, organism-based; conditions: in vivo, 1 h
# In short: (§2)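 Male Fischer 344 rats with intracranial 9L gliosarcoma (4 × 10^4 cells stereotaxically implanted; used 17–19 days after implantation). About 35 μCi tracer in 0.3 mL sterile water was given by tail vein to awake, restrained rats. Rats were killed at 5, 60 or 120 min. Tissues, tumor and contralateral brain were weighed and gamma counted, decay-corrected, and expressed as %ID/g; n = 3–5 per time point.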
# Rattus norvegicus [3] = species: Rattus norvegicus; assay: Radioactivity distribution in kidney of tumor-bearing fischer rat after injection of syn-[18F]-FMACBC after 5 min; type: ADME, organism-based; conditions: in vivo; in short: as §1
# Rattus norvegicus [4] = species: Rattus norvegicus; assay: Radioactivity distribution in liver of normal fischer rat after injection of syn-[18F]-FMACBC after 5 min.; type: ADME, organism-based; conditions: in vivo
# In short: (§3)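 Male Fischer 344 rats (200–250 g), normal, fed ad libitum, given ~85 μCi of 18F tracer in 0.3 mL sterile water IV through a tail vein catheter. Anesthesia was ketamine:xylazine IM. Groups of four were killed at 5, 30, 60 and 120 min. Tissues were weighed and gamma-counted against dose standards, decay-corrected, and expressed as mean % injected dose per gram.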
# Rattus norvegicus [5] = species: Rattus norvegicus; assay: Radioactivity distribution in spleen of normal fischer rat after injection of syn-[18F]-FMACBC after 60 min.; type: ADME, organism-based; conditions: in vivo, 1 h
# In short: (§4)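 Normal male Fischer 344 rats (200–250 g) were anesthetised with ketamine:xylazine i.m. and given about 85 μCi tracer in 0.3 mL sterile water via a tail vein catheter. Groups of four were killed at 5, 30, 60 and 120 min. Selected tissues were weighed and gamma counted with dose standards, decay-corrected, and expressed as mean %ID/g.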
# Rattus norvegicus [6] = species: Rattus norvegicus; assay: Radioactivity distribution in testis of tumor-bearing fischer rat after injection of anti-[18F]FMACBC after 5 min; type: ADME, organism-based; conditions: in vivo; in short: as §2
# Rattus norvegicus [7] = species: Rattus norvegicus; assay: Radioactivity distribution in heart of normal fischer rat after injection of syn-[18F]-FMACBC after 5 min.; type: ADME, organism-based; conditions: in vivo; in short: as §3
# Rattus norvegicus [8] = species: Rattus norvegicus; assay: Radioactivity distribution in testis of normal fischer rat after injection of syn-[18F]-FMACBC after 60 min.; type: ADME, organism-based; conditions: in vivo, 1 h; in short: as §4
# Rattus norvegicus [9] = species: Rattus norvegicus; assay: Radioactivity distribution in muscle of normal fischer rat after injection of anti-[18F]FMACBC after 5 min.; type: ADME, organism-based, Muscle tissue; conditions: in vivo; in short: as §4
# Rattus norvegicus [10] = species: Rattus norvegicus; assay: Radioactivity distribution in blood of normal fischer rat after injection of anti-[18F]FMACBC after 60 min.; type: ADME, organism-based; conditions: in vivo, 1 h; in short: as §3
# Rattus norvegicus [11] = species: Rattus norvegicus; assay: Radioactivity distribution in bone of normal fischer rat after injection of syn-[18F]-FMACBC after 5 min.; type: ADME, organism-based, Bone element; conditions: in vivo; in short: as §3
# Rattus norvegicus [12] = species: Rattus norvegicus; assay: Radioactivity distribution in bone of tumor-bearing fischer rat after injection of syn-[18F]-FMACBC after 5 min; type: ADME, organism-based, Bone element; conditions: in vivo; in short: as §1
# Rattus norvegicus [13] = species: Rattus norvegicus; assay: Radioactivity distribution in kidney of tumor-bearing fischer rat after injection of anti-[18F]FMACBC after 5 min; type: ADME, organism-based; conditions: in vivo; in short: as §1
# Rattus norvegicus [14] = species: Rattus norvegicus; assay: Radioactivity distribution in pancreas of normal fischer rat after injection of syn-[18F]-FMACBC after 120 min.; type: ADME, organism-based; conditions: in vivo, 2 h; in short: as §4
# Rattus norvegicus [15] = species: Rattus norvegicus; assay: Radioactivity distribution in brain of tumor-bearing fischer rat after injection of syn-[18F]-FMACBC after 60 min; type: ADME, organism-based; conditions: in vivo, 1 h; in short: as §1
# Rattus norvegicus [16] = species: Rattus norvegicus; assay: Radioactivity distribution in tumor of tumor-bearing fischer rat after injection of syn-[18F]-FMACBC after 5 min; type: ADME, organism-based; conditions: in vivo; in short: as §2
# Rattus norvegicus [17] = species: Rattus norvegicus; assay: Radioactivity distribution in testis of tumor-bearing fischer rat after injection of anti-[18F]FMACBC after 120 min; type: ADME, organism-based; conditions: in vivo, 2 h; in short: as §2
# Rattus norvegicus [18] = species: Rattus norvegicus; assay: Radioactivity distribution in lung of tumor-bearing fischer rat after injection of syn-[18F]-FMACBC after 60 min; type: ADME, organism-based; conditions: in vivo, 1 h; in short: as §2
# Rattus norvegicus [19] = species: Rattus norvegicus; assay: Radioactivity distribution in kidney of normal fischer rat after injection of syn-[18F]-FMACBC after 120 min.; type: ADME, organism-based; conditions: in vivo, 2 h; in short: as §3
# Rattus norvegicus [20] = species: Rattus norvegicus; assay: Radioactivity distribution in pancreas of normal fischer rat after injection of anti-[18F]FMACBC after 120 min.; type: ADME, organism-based; conditions: in vivo, 2 h; in short: as §4
# Rattus norvegicus [21] = species: Rattus norvegicus; assay: Radioactivity distribution in bone of normal fischer rat after injection of syn-[18F]-FMACBC after 120 min.; type: ADME, organism-based, Bone element; conditions: in vivo, 2 h; in short: as §3
# Rattus norvegicus [22] = species: Rattus norvegicus; assay: Radioactivity distribution in muscle of tumor-bearing fischer rat after injection of anti-[18F]FMACBC after 5 min; type: ADME, organism-based, Muscle tissue; conditions: in vivo; in short: as §2
# Rattus norvegicus [23] = species: Rattus norvegicus; assay: Radioactivity distribution in pancreas of tumor-bearing fischer rat after injection of anti-[18F]FMACBC after 60 min; type: ADME, organism-based; conditions: in vivo, 1 h; in short: as §2
# Rattus norvegicus [24] = species: Rattus norvegicus; assay: Radioactivity distribution in pancreas of normal fischer rat after injection of syn-[18F]-FMACBC after 60 min.; type: ADME, organism-based; conditions: in vivo, 1 h; in short: as §4
# Rattus norvegicus [25] = species: Rattus norvegicus; assay: Radioactivity distribution in testis of tumor-bearing fischer rat after injection of anti-[18F]FMACBC after 60 min; type: ADME, organism-based; conditions: in vivo, 1 h; in short: as §2
# Rattus norvegicus [26] = species: Rattus norvegicus; assay: Radioactivity distribution in liver of normal fischer rat after injection of syn-[18F]-FMACBC after 30 min.; type: ADME, organism-based; conditions: in vivo, 0.5 h; in short: as §3
# Rattus norvegicus [27] = species: Rattus norvegicus; assay: Radioactivity distribution in brain of normal fischer rat after injection of syn-[18F]-FMACBC after 120 min.; type: ADME, organism-based; conditions: in vivo, 2 h; in short: as §3
# Rattus norvegicus [28] = species: Rattus norvegicus; assay: Radioactivity distribution in kidney of normal fischer rat after injection of syn-[18F]-FMACBC after 60 min.; type: ADME, organism-based; conditions: in vivo, 1 h; in short: as §3
# Rattus norvegicus [29] = species: Rattus norvegicus; assay: Radioactivity distribution in liver of tumor-bearing fischer rat after injection of anti-[18F]FMACBC after 5 min; type: ADME, organism-based; conditions: in vivo; in short: as §2
# Rattus norvegicus [30] = species: Rattus norvegicus; assay: Radioactivity distribution in lung of tumor-bearing fischer rat after injection of anti-[18F]FMACBC after 60 min; type: ADME, organism-based; conditions: in vivo, 1 h; in short: as §2
# Rattus norvegicus [31] = species: Rattus norvegicus; assay: Radioactivity distribution in brain of normal fischer rat after injection of syn-[18F]-FMACBC after 5 min.; type: ADME, organism-based; conditions: in vivo; in short: as §3
# Rattus norvegicus [32] = species: Rattus norvegicus; assay: Radioactivity distribution in muscle of normal fischer rat after injection of syn-[18F]-FMACBC after 5 min.; type: ADME, organism-based, Muscle tissue; conditions: in vivo; in short: as §4
# Rattus norvegicus [33] = species: Rattus norvegicus; assay: Radioactivity distribution in muscle of normal fischer rat after injection of syn-[18F]-FMACBC after 60 min.; type: ADME, organism-based, Muscle tissue; conditions: in vivo, 1 h; in short: as §4
# Rattus norvegicus [34] = species: Rattus norvegicus; assay: Radioactivity distribution in brain of tumor-bearing fischer rat after injection of anti-[18F]FMACBC after 5 min; type: ADME, organism-based; conditions: in vivo; in short: as §1
# Rattus norvegicus [35] = species: Rattus norvegicus; assay: Radioactivity distribution in testis of normal fischer rat after injection of syn-[18F]-FMACBC after 30 min.; type: ADME, organism-based; conditions: in vivo, 0.5 h; in short: as §4
# Rattus norvegicus [36] = species: Rattus norvegicus; assay: Radioactivity distribution in brain of tumor-bearing fischer rat after injection of syn-[18F]-FMACBC after 120 min; type: ADME, organism-based; conditions: in vivo, 2 h; in short: as §1
# Rattus norvegicus [37] = species: Rattus norvegicus; assay: Radioactivity distribution in blood of normal fischer rat after injection of anti-[18F]FMACBC after 30 min.; type: ADME, organism-based; conditions: in vivo, 0.5 h; in short: as §3
# Rattus norvegicus [38] = species: Rattus norvegicus; assay: Radioactivity distribution in lung of normal fischer rat after injection of anti-[18F]FMACBC after 60 min.; type: ADME, organism-based; conditions: in vivo, 1 h; in short: as §4
# Rattus norvegicus [39] = species: Rattus norvegicus; assay: Radioactivity distribution in heart of tumor-bearing fischer rat after injection of syn-[18F]-FMACBC after 60 min; type: ADME, organism-based; conditions: in vivo, 1 h; in short: as §1
# Rattus norvegicus [40] = species: Rattus norvegicus; assay: Radioactivity distribution in liver of normal fischer rat after injection of syn-[18F]-FMACBC after 120 min.; type: ADME, organism-based; conditions: in vivo, 2 h; in short: as §3
# Rattus norvegicus [41] = species: Rattus norvegicus; assay: Radioactivity distribution in tumor of tumor-bearing fischer rat after injection of syn-[18F]-FMACBC after 60 min; type: ADME, organism-based; conditions: in vivo, 1 h; in short: as §2
structure (smiles),measurement,setting,value
N[C@]1(C(=O)O)C[C@@H](CF)C1,ID/g,Rattus norvegicus [1],0.63%
same,ID/g,Rattus norvegicus [2],0.33%
same,ID/g,Rattus norvegicus [3],0.59%
same,ID/g,Rattus norvegicus [4],0.66%
same,ID/g,Rattus norvegicus [5],0.54%
same,ID/g,Rattus norvegicus [6],0.23%
same,ID/g,Rattus norvegicus [7],0.63%
same,ID/g,Rattus norvegicus [8],0.23%
same,ID/g,Rattus norvegicus [9],0.46%
same,ID/g,Rattus norvegicus [10],0.33%
same,ID/g,Rattus norvegicus [11],0.7%
same,ID/g,Rattus norvegicus [12],0.26%
same,ID/g,Rattus norvegicus [13],0.96%
same,ID/g,Rattus norvegicus [14],3.88%
same,ID/g,Rattus norvegicus [15],0.23%
same,ID/g,Rattus norvegicus [16],1.16%
same,ID/g,Rattus norvegicus [17],0.23%
same,ID/g,Rattus norvegicus [18],0.31%
same,ID/g,Rattus norvegicus [19],0.46%
same,ID/g,Rattus norvegicus [20],4.09%
same,ID/g,Rattus norvegicus [21],0.32%
same,ID/g,Rattus norvegicus [22],0.57%
same,ID/g,Rattus norvegicus [23],2.48%
same,ID/g,Rattus norvegicus [24],3.13%
same,ID/g,Rattus norvegicus [25],0.26%
same,ID/g,Rattus norvegicus [26],0.37%
same,ID/g,Rattus norvegicus [27],0.21%
same,ID/g,Rattus norvegicus [28],0.45%
same,ID/g,Rattus norvegicus [29],0.87%
same,ID/g,Rattus norvegicus [30],0.38%
same,ID/g,Rattus norvegicus [31],0.26%
same,ID/g,Rattus norvegicus [32],0.46%
same,ID/g,Rattus norvegicus [33],0.61%
same,ID/g,Rattus norvegicus [34],0.17%
same,ID/g,Rattus norvegicus [35],0.29%
same,ID/g,Rattus norvegicus [36],0.27%
same,ID/g,Rattus norvegicus [37],0.39%
same,ID/g,Rattus norvegicus [38],0.41%
same,ID/g,Rattus norvegicus [39],0.44%
same,ID/g,Rattus norvegicus [40],0.52%
same,ID/g,Rattus norvegicus [41],1.59%
